The values below come from publication PMC8646148 (Bioorganic chemistry, 2021).

pEC50, pIC50: −log10 of the molar value.

Series [1] concerns the target T1, ligand-binding domain of human PXR (Homo sapiens, UniProt O75469).
T1 sequence (O75469 146-433 limits assumed): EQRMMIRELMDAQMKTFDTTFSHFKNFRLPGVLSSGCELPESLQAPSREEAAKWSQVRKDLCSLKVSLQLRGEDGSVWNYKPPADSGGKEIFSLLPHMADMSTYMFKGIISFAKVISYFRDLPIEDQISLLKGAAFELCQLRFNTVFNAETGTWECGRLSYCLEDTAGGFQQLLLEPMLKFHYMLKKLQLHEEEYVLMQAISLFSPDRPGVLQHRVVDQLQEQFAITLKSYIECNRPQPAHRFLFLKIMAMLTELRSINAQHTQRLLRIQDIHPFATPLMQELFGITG
As to the kind of experiment: LanthaScreen TR-FRET PXR. The method in brief: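 LanthaScreen TR-FRET competitive binding used the human PXR ligand-binding domain and measured displacement of a fluorescent ligand. The signal was the emission ratio 520 nm/495 nm, plotted against test compound concentration. IC50 came from interpolated sigmoidal 4PL variable-slope curves. Quadruplicate wells; at least four independent experiments. Positive control: SR12813 at 100 μM.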
Background: Time-resolved FRET reads energy transfer from a long-lived donor to a nearby acceptor.

The target of series [2] is T2, AhR (Homo sapiens, UniProt P35869).
T2 sequence (P35869 11-848): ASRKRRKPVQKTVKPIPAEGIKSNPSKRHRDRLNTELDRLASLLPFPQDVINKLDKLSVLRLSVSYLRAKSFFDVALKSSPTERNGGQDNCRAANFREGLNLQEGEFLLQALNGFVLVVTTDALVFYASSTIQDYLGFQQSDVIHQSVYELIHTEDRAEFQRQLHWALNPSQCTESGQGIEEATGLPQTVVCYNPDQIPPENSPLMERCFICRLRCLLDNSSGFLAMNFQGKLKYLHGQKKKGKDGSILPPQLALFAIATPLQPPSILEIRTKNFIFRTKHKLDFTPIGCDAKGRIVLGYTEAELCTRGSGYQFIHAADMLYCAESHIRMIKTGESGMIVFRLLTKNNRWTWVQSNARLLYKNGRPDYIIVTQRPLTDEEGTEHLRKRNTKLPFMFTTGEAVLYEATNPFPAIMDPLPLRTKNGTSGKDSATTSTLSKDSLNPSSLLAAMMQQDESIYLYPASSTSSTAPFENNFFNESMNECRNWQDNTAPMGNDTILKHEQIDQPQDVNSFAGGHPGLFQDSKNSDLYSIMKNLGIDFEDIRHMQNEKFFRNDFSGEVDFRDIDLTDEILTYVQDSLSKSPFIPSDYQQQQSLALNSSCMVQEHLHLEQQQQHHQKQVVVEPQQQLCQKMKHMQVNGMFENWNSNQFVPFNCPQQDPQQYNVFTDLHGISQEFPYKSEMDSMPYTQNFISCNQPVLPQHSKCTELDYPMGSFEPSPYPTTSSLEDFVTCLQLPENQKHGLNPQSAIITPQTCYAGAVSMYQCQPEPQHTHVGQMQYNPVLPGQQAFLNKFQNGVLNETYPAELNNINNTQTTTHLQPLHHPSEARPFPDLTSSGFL
As to the kind of experiment: AhR reporter gene assay in stably transfected AZ-AHR cells. The following applies: 24 h; for AhR agonistic activity: agonist mode, AZ-AHR cells; for Inhibition of TCDD-inducible luciferase activity: antagonist mode, TCDD 5 nM, attributed to cytotoxicity. The class given is cell-based. In short, it runs like this: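 AZ-AHR human hepatoma cells stably carrying an AhR-responsive luciferase reporter were exposed for 24 h to test compound at up to 50 μM (vehicle DMSO 0.1% v/v). Agonist mode was run without TCDD; antagonist mode with TCDD 5 nM. Lysed cells were read for luciferase. Agonist data are fold over negative control; antagonist data are % of the 5 nM TCDD maximum. Four wells per treatment, three consecutive passages.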

In series [3] the target is T3, PXR (Homo sapiens, UniProt O75469).
T3 sequence (O75469 1-434): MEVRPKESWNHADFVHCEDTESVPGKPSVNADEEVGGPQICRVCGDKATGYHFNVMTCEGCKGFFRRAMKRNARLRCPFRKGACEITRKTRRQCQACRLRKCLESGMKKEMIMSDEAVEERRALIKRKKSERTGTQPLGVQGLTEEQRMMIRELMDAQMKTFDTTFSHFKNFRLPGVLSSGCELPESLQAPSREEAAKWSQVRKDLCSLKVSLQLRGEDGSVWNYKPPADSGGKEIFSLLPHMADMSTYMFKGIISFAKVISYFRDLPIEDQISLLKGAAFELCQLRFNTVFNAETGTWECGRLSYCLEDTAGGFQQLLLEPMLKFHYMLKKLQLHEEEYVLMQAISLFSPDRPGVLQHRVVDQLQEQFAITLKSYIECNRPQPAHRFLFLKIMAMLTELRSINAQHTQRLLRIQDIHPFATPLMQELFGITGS
Nature of the series: PXR reporter gene assay in LS180 cells transfected with pSG5-hPXR and p3A4-luc. The class given is cell-based. Particulars: for PXR antagonist effect: antagonist mode, in the presence of RIF 10 μM, 24 h. The method in brief:
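LS180 cells were lipofected transiently with pSG5-hPXR and p3A4-luc, then treated 24 h with test compound at up to 50 μM in DMSO 0.1% v/v. Agonist mode had no rifampicin; antagonist mode had RIF 10 μM. Luciferase was read after lysis. Antagonist data are % of the 10 μM RIF maximum. Four technical replicates, three consecutive passages.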
A general note: In a reporter assay the amount or activity of a reporter protein is the signal.

In series [4] the test system is CYP1A1 mRNA. As to the kind of experiment: qRT-PCR of CYP1A1 in primary human hepatocytes. The class given is cell-based. Particulars: human hepatocytes from five donors, 10 μM, 24 h. In short, it runs like this:
(§1)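 Long-term monolayer primary human hepatocytes came from five male donors aged 43–89 years. They were treated 24 h with test compound at 10 μM, with vehicle DMSO 0.1% v/v and reference ligands TCDD 10 nM and RIF 10 μM. Total RNA was extracted with TRI Reagent, and mRNA was measured by probe-based qRT-PCR normalized to GAPDH. Statistics: one-way ANOVA, with 2-fold induction as threshold.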
A general note: In qPCR the cycle at which signal appears reflects the starting amount.

Series [5] has as its system CYP1A2 mRNA. As to the kind of experiment: qRT-PCR of CYP1A2 in primary human hepatocytes. The format is cell-based. Particulars: human hepatocytes from five donors, 10 μM, 24 h. The method in brief:
as §1

Series [6] deals with LS180 cells. As to the kind of experiment: MTT test in LS180 cells. Particulars: 50 μM, 24 h. The format is cell-based, human. The method in brief: (§2)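 MTT viability was run alongside the reporter assays in AZ-AHR cells and in PXR-transfected LS180 cells. Exposure was 24 h to test compound at up to 50 μM, with vehicle DMSO 0.1% v/v. Results are given as % viability. Four technical replicates per treatment, across three consecutive cell passages.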

In series [7] the test system is AZ-AHR cells. As to the kind of experiment: MTT test in AZ-AHR cells. The class given is cell-based, human. The following applies: 24 h, up to 50 μM. In short, it runs like this:
as §2

For series [8], the system named is MDR1 mRNA. Nature of the series: qRT-PCR of MDR1 in intestinal adenocarcinoma cells. The following applies: 24 h; for Induction of MDR1 mRNA: LS174T, LS174T+PXR and LS180+PXR cells; for Induction of MDR1 mRNA in PXR-KO cells: PXR-KO LS174T cells. The class given is cell-based, human. In short, it runs like this: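 Four intestinal models were used: LS174T wild-type, a CRISPR-Cas9 PXR-knockout LS174T line, and LS174T and LS180 cells transiently transfected with a human PXR expression vector. Cells were treated 24 h with test compound at 10 μM (DMSO 0.1% v/v), alongside TCDD 10 nM or RIF 10 μM. MDR1 mRNA was measured by qRT-PCR normalized to GAPDH. Three consecutive passages, one well per treatment.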

In series [9] the test system is CYP3A11 mRNA. Nature of the series: CYP3A11 gene expression in tissues of mice expressing the human PXR transgene. The class given is in vivo, mice expressing the human PXR gene (hPXR). In short, it runs like this: (§3)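 Humanized hPXR mice (C57BL/6 background, 6–10 weeks) received 10% DMSO or test compound in 3 or 5 doses of 500 μM each, 12 h apart. Groups had n = 3 (1 male, 2 females). Small intestine, large intestine and liver were assayed by qRT-PCR for CYP3A11 and MDR1a mRNA. Analysis: unpaired multiple t-tests with Holm-Sidak correction, α = 0.05, and a ≥2-fold induction criterion.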

Series [10] has as its system MDR1a mRNA. Nature of the series: MDR1a gene expression in tissues of mice expressing the human PXR transgene. The format is in vivo, mice expressing the human PXR gene (hPXR). In short, it runs like this: as §3
The test system of series [11] is CYP3A4 mRNA. Nature of the series: qRT-PCR of CYP3A4 in primary human hepatocytes. The format is cell-based. Particulars: five hepatocyte cultures, 10 μM, 24 h.
Series [12] addresses T3, PXR. The following applies: ref [21]; cited from earlier work.
The subject of series [13] is CYP3A11 mRNA. Particulars: PXR target genes CYP3A11 and MDR1a; depending on the dose schedule; ref [21]; cited from earlier work.
Series [14] concerns MDR1 mRNA. As to the kind of experiment: qRT-PCR of MDR1 in primary human hepatocytes. The class given is cell-based. Particulars: five hepatocyte cultures, RIF 10 μM, 24 h.
Setting [15] is: liver, large and small intestine, 3 or 5 doses (500 μM/dose), 12 h interval.

`C#CCC(O)(c1ccncc1)c1cc2ccccc2[nH]1` (stereo not shown) [CVK-003, 1-(1H-indol-2-yl)-1-(pyridin-4-yl)but-3-yn-1-ol] gave a pIC50 in series [1] of 5.07. Also, the AhR agonistic activity entry in series [2] is recorded as “strong”. The pEC50 in series [3] is 5.12.

As for `O=C(c1ccn2ccnc2c1)c1cc2ccccc2n1S(=O)(=O)c1ccccc1` [CVK-016, imidazo[1,2-a]pyridin-7-yl(1-(phenylsulfonyl)-1H-indol-2-yl)methanone], the “Induction of hepatic CYP1A1 mRNA” value in [4] is reported as “significantly induced”. The “Inhibition of TCDD-inducible luciferase activity” value (“Inhibition” for short) in series [2] is listed as “Dose-dependent inhibition”. Moreover, the “Induction of hepatic CYP1A2 mRNA” value in series [5] is given as “significantly induced”. The “Cytotoxicity (MTT)” value in series [6] is listed as “slightly cytotoxic”. The “Cytotoxicity in AZ-AHR cells” value in series [7] is on record as “cytotoxic effects”. Also, in series [8], the “Induction of MDR1 mRNA” value was “Dose-dependent induction” and the “Induction of MDR1 mRNA in PXR-KO cells” value was “no effects”. Also, in series [3], the pEC50 is around 6.10 and the PXR antagonist effect result is reported as “Dose-dependent antagonist effects”.

Regarding `O=S(=O)(c1ccccc1)n1c(C(O)c2ccn3ccnc3c2)cc2ccccc21` (stereo not shown) [CVK-017, imidazo[1,2-a]pyridin-7-yl(1-(phenylsulfonyl)-1H-indol-2-yl)methanol], in [2], the AhR agonistic activity result is recorded as “moderate” and the “Inhibition” value is listed as “Dose-dependent inhibition”. In addition, the “Cytotoxicity (MTT)” value in series [6] is recorded as “slightly cytotoxic”. The “Cytotoxicity in AZ-AHR cells” value in series [7] is given as “cytotoxic effects”. Further, in series [8], the “Induction of MDR1 mRNA” value is recorded as “Dose-dependent induction” and the “Induction of MDR1 mRNA in PXR-KO cells” value was “no effects”. In addition, in [3], the pEC50 was around 6.10 and the PXR antagonist effect result is “Dose-dependent antagonist effects”.

Take `C#CCC(O)(c1ccn2ccnc2c1)c1cc2ccccc2n1S(=O)(=O)c1ccccc1` (stereo not shown) [CVK-021, 1-(imidazo[1,2-a]pyridin-7-yl)-1-(1-(phenylsulfonyl)-1H-indol-2-yl)but-3-yn-1-ol]: the CYP3A11 gene expression entry in series [9] (3-dose and 5-dose study) is given as “not affected”. Besides, in [9] (setting [15]), the “Induction (≥ 2) of mean CYP3A11 mRNA expression” value was “no significant induction”. This molecule had a negative-log IC50 (pIC50) in series [1] of 6.04. The “Inhibition” value in series [2] is “Dose-dependent inhibition”. Moreover, in series [10] (large and small intestines), the “MDR1a gene expression, Figure 7A” value was “increased gene expression”. In series [10] (liver and large intestine), the “MDR1a gene expression, Figure 7B” value is “increased gene expression”. Also, in series [10] (setting [15]), the “Induction (≥ 2) of mean MDR1a mRNA expression” value is “no significant induction”. Besides, the “Cytotoxicity (MTT)” value in series [6] was “slightly cytotoxic”. Moreover, the “Cytotoxicity in AZ-AHR cells” value in series [7] is “cytotoxic effects”. Further, the “Induction of CYP3A4 mRNA in human hepatocytes” value in series [11] is listed as “significantly induced CYP3A4 mRNA in all five human hepatocytes cultures”. Besides, in [8], the “Induction of MDR1 mRNA” value is recorded as “Dose-dependent induction” and the “Induction of MDR1 mRNA in PXR-KO cells” value is given as “no effects”. In series [3], the pEC50 was around 6.10 and the PXR antagonist effect entry is on record as “Dose-dependent antagonist effects”.

As for `C#CCC(O)(c1ccncc1)c1cc2ccccc2n1S(=O)(=O)c1ccccc1` (stereo not shown) [FKK6, 1-(1-(phenylsulfonyl)-1H-indol-2-yl)-1-(pyridin-4-yl)but-3-yn-1-ol], the “PXR versus AhR agonist selectivity” value in series [12] is “selective PXR agonist”. In [13], the “Induction of PXR target genes in mouse intestines or liver” value was “robustly induced”.

For `CO[C@H]1/C=C/O[C@@]2(C)Oc3c(C)c(O)c4c(O)c(c(/C=N/N5CCN(C)CC5)c(O)c4c3C2=O)NC(=O)/C(C)=C\C=C\[C@H](C)[C@H](O)[C@@H](C)[C@@H](O)[C@@H](C)[C@H](OC(C)=O)[C@@H]1C` [rifampicin], the “Induction of MDR1 mRNA in human hepatocytes” value in series [14] was “induction only by rifampicin and only in three hepatocytes cultures”.

In general, pIC50 refers to the negative decadic logarithm of the IC50, by convention in mol/L. Low values mean a high IC50, high ones a low IC50. In general, pEC50 refers to the EC50 on a negative log10 scale, so that one unit is a factor of ten. Read a high pEC50 as a low EC50.
